According to PMC6122986 (The Journal of Cell Biology, 2018):

Tests used:
[1] = target: FITC-labeled NOD "PT" motif-1 peptide (Drosophila melanogaster); test: MST
[2] = tested on: MTs in Drosophila S2 cells; test: Plus end-directed motility on MTs in cells; assay type: cell-based; conditions: TIRF microscopy, interphase S2 cells
Outline: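 Live TIRF imaged mCherry-tagged constructs on cortical MTs of interphase S2 cells. Cells were plated on concanavalin A-coated glass after 16–18 h CuSO4 induction at 500 µM (high) or 25 µM (low). Frames were taken every 1 s (single colour) or 2 s (dual colour, with GFP-α-tubulin). Velocities came from manually tracking motile puncta, with kymographs for direction.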

[3] = tested on: MTs in Drosophila S2 cells; test: MT association / localization in Drosophila S2 cells by live cell imaging; assay type: cell-based; conditions: fixation with paraformaldehyde and permeabilization with detergent
Outline: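 Drosophila S2 cells were grown in Schneider's medium with 10% heat-inactivated FBS at 25°C. Lines stably expressing C-terminally mCherry-tagged NOD truncations from a copper-inducible pMT vector were selected with blasticidin and/or hygromycin. Expression was induced with 500 µM or 25 µM CuSO4 for 16–18 h. Cells were imaged live on concanavalin A-coated glass and MT association scored as weak or strong. Retention was also checked after paraformaldehyde fixation and detergent permeabilization.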

B1: Drosophila GST-EB1 (natural protein)
chain: MAVNVYSTNVTSENLSRHDMLAWVNDCLQSQFSKIEELCTGAAYCQFMDMLFPNSVPVKRVKFRTNLEHEYIQNFKILQAGFKKMSVDKIIPIDKLVKGRFQDNFEFLQWFKKFFDANYDGRDYDASAVREGAPMGFGSGAVKSLPGTAASGVSSSYRRGPSATTRPAMTSAVKPISKVLPRTNNAAPASRINACANSTGTVKKNDVSNSVNNQQIEEMSNQVMDMRINLEGLEKERDFYFSKLRDIEILCQEADDAEAHPIIQKILDILYATEDGFAPPDDAPPEDEEY
Kd [1]: 725 nM

B2: NOD485: NOD truncation (1–485) that encompasses the motor domain and the noncanonical neck extension region (protein, UniProt P18105 1-485, looked up, fragment)
chain: MEGAKLSAVRIAVREAPYRQFLGRREPSVVQFPPWSDGKSLIVDQNEFHFDHAFPATISQDEMYQALILPLVDKLLEGFQCTALAYGQTGTGKSYSMGMTPPGEILPEHLGILPRALGDIFERVTARQENNKDAIQVYASFIEIYNEKPFDLLGSTPHMPMVAARCQRCTCLPLHSQADLHHILELGTRNRRVRPTNMNSNSSRSHAIVTIHVKSKTHHSRMNIVDLAGSEGVRRTGHEGVARQEGVNINLGLLSINKVVMSMAAGHTVIPYRDSVLTTVLQASLTAQSYLTFLACISPHQCDLSETLSTLRFGTSAKKLRLNPMQVARQKQSLAARTTHVFRQALCTSTAIKSNAANHNSIVVPKSKYSTTKPLSAVLHRTRSELGMTPKAKKRARELLELEETTLELSSIHIQDSSLSLLGFHSDSDKDRHLMPPPTGQEPRQASSQNSTLMGIVEETEPKESSKVQQSMVAPTVPTTVRCQL
motility on MTs in cells (in words) [2]: motility was not obvious | MT localization upon fixation (in words) [3]: significantly reduced upon fixation
